Results as given in ChEMBL document CHEMBL2177092, “Phosphoramidate ProTides of the anticancer agent FUDR successfully deliver the preformed bioactive monophosphate in cells and confer advantage over the parent nucleoside” (J Med Chem, 2011).

Assays:
L1210 [1] = experiment: Cytostatic activity against Mycoplasma hyorhinis-infected mouse L1210 cells after 48 hrs by cell counting; type: functional, cell-based; conditions: L1210, 48 h
Outline: (§1)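 Suspension leukemia cells in DMEM with 10% FBS, 10 mM Hepes and 1 mM sodium pyruvate at 37 °C under 5% CO2. Seeded at 60 000 cells/well with graded compound levels. Grown 48 h (L1210) or 72 h (CEM), then counted by Coulter counter. Mean ± SD of two to four independent experiments.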

L1210 [2] = experiment: Ratio of IC50 for Mycoplasma hyorhinis-infected mouse L1210 cells to IC50 for mouse L1210/0 cells after 48 hrs by cell counting; type: functional
Outline: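 Murine L1210/0 cells were compared with L1210/TK cells, selected for resistance to 5-bromo-2'-dUrd, and with L1210.Hyor cells, chronically infected with Mycoplasma hyorhinis. Cells were grown in DMEM with 10% FBS, 10 mM Hepes and 1 mM pyruvate at 37 °C and 5% CO2, then seeded at 60 000 cells/well with compound. They were Coulter-counted after 48 h. […] Mean of 2–4 experiments.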

CCRF-CEM [3] = experiment: Cytostatic activity against human CEM/0 cells after 72 hrs by cell counting; type: functional, cell-based
Outline: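 Suspension leukemia cells in DMEM with 10% FBS, 10 mM Hepes and 1 mM sodium pyruvate at 37 °C under 5% CO2. Seeded at 60 000 cells/well with graded compound levels. Grown 48 h (L1210) or 72 h (CEM), then counted by Coulter counter. […] Mean ± SD of two to four independent experiments.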

CCRF-CEM [4] = experiment: Cytostatic activity against thymidine-kinase deficient human CEM cells after 72 hrs by cell counting; type: functional, cell-based; outline: as §1
[5] = Cytostatic activity against mouse L1210/0 cells after 48 hrs by cell counting; type: functional, cell-based; conditions: L1210/0, 48 h; outline: as §1
HeLa [6] = experiment: Cytostatic activity against human HeLa cells […] by cell counting; type: functional, cell-based
L1210 [7] = experiment: Cytostatic activity against thymidine-kinase deficient mouse L1210 cells after 48 hrs by cell counting; type: functional, cell-based; conditions: L1210, 48 h; outline: as §1
HeLa [8] = experiment: Cytostatic activity against thymidine-kinase deficient human HeLa cells […]; type: functional, cell-based

Structure (SMILES)	IC50 (L1210 [1]) [nM]	Ratio IC50 (L1210 [2])	IC50 (CCRF-CEM [3]) [nM]	IC50 (CCRF-CEM [4]) [nM]	IC50 [5] [nM]	IC50 (HeLa [6]) [nM]	IC50 (L1210 [7]) [nM]	IC50 (HeLa [8]) [nM]
O=C(OCc1ccccc1)[C@@H]1CCCN1P(=O)(OC[C@H]1O[C@@H](n2cc(F)c(=O)[nH]c2=O)C[C@@H]1O)Oc1cccc2ccccc12 (mixture of isomers)	650	2.5	890	32000	260	1200	25000	26000
CCCCCOC(=O)C(C)(C)NP(=O)(OC[C@H]1O[C@@H](n2cc(F)c(=O)[nH]c2=O)C[C@@H]1O)Oc1cccc2ccccc12 (mixture of isomers)	19	0.42	140	5400	45	120	300	2300
CCCCOC(=O)[C@H](C)NP(=O)(OC[C@H]1O[C@@H](n2cc(F)c(=O)[nH]c2=O)C[C@@H]1O)Oc1cccc2ccccc12 (mixture of isomers)	21	2.2	64	840	9.5	120	110	2700
CCCCCCOC(=O)[C@H](C)NP(=O)(OC[C@H]1O[C@@H](n2cc(F)c(=O)[nH]c2=O)C[C@@H]1O)Oc1cccc2ccccc12 (mixture of isomers)	2.2	0.69	80	650	3.2	39	76	1800
C[C@H](NP(=O)(OC[C@H]1O[C@@H](n2cc(F)c(=O)[nH]c2=O)C[C@@H]1O)Oc1cccc2ccccc12)C(=O)OC1CCC1 (mixture of isomers)	24	2.2	73	1500	11	69	88	1500
C[C@H](NP(=O)(OC[C@H]1O[C@@H](n2cc(F)c(=O)[nH]c2=O)C[C@@H]1O)Oc1cccc2ccccc12)C(=O)OC1CCCC1 (mixture of isomers)	24	1.5	35	920	16	71	130	2200
C[C@H](NP(=O)(OC[C@H]1O[C@@H](n2cc(F)c(=O)[nH]c2=O)C[C@@H]1O)Oc1cccc2ccccc12)C(=O)OC1CCCCC1 (mixture of isomers)	49	1.4	57	1000	36	90	150	–
C[C@H](NP(=O)(OC[C@H]1O[C@@H](n2cc(F)c(=O)[nH]c2=O)C[C@@H]1O)Oc1cccc2ccccc12)C(=O)OCC(C)(C)C (mixture of isomers)	180	1.9	490	6700	93	700	1200	32000
C[C@H](NP(=O)(OC[C@H]1O[C@@H](n2cc(F)c(=O)[nH]c2=O)C[C@@H]1O)Oc1cccc2ccccc12)C(=O)OCCC(C)(C)C (mixture of isomers)	32	2.7	53	190	12	78	62	1300
C[C@H](NP(=O)(OC[C@H]1O[C@@H](n2cc(F)c(=O)[nH]c2=O)C[C@@H]1O)Oc1cccc2ccccc12)C(=O)OCC1CC1 (mixture of isomers)	31	2.2	59	1100	14	68	120	1400
C[C@H](NP(=O)(OC[C@H]1O[C@@H](n2cc(F)c(=O)[nH]c2=O)C[C@@H]1O)Oc1cccc2ccccc12)C(=O)OC1Cc2ccccc2C1 (mixture of isomers)	42	1.08	79	1000	39	100	40000	7100
C[C@H](NP(=O)(OC[C@H]1O[C@@H](n2cc(F)c(=O)[nH]c2=O)C[C@@H]1O)Oc1cccc2ccccc12)C(=O)OC1CCOCC1 (mixture of isomers)	480	11.7	110	43000	41	130	27000	15000
CC(C)[C@H](NP(=O)(OC[C@H]1O[C@@H](n2cc(F)c(=O)[nH]c2=O)C[C@@H]1O)Oc1cccc2ccccc12)C(=O)OC1CCCCC1 (mixture of isomers)	1290	1.08	800	46000	1200	670	35000	27000
CCCCCOC(=O)[C@H](CC(C)C)NP(=O)(OC[C@H]1O[C@@H](n2cc(F)c(=O)[nH]c2=O)C[C@@H]1O)Oc1cccc2ccccc12 (mixture of isomers)	35	1.13	71	15000	31	39	1200	7500
CC(C)C[C@H](NP(=O)(OC[C@H]1O[C@@H](n2cc(F)c(=O)[nH]c2=O)C[C@@H]1O)Oc1cccc2ccccc12)C(=O)OCc1ccccc1 (mixture of isomers)	48	1.7	130	30000	29	80	1500	9400
CCCCCOC(=O)[C@@H](NP(=O)(OC[C@H]1O[C@@H](n2cc(F)c(=O)[nH]c2=O)C[C@@H]1O)Oc1cccc2ccccc12)[C@@H](C)CC (mixture of isomers)	700	1.67	460	17000	420	300	12000	11000
CCCCCOC(=O)[C@H](Cc1ccccc1)NP(=O)(OC[C@H]1O[C@@H](n2cc(F)c(=O)[nH]c2=O)C[C@@H]1O)Oc1cccc2ccccc12 (mixture of isomers)	140	4.67	100	8300	30	40	2900	6600
O=C(OCc1ccccc1)[C@H](Cc1ccccc1)NP(=O)(OC[C@H]1O[C@@H](n2cc(F)c(=O)[nH]c2=O)C[C@@H]1O)Oc1cccc2ccccc12 (mixture of isomers)	230	11	100	7200	21	160	5600	6800
CSCC[C@H](NP(=O)(OC[C@H]1O[C@@H](n2cc(F)c(=O)[nH]c2=O)C[C@@H]1O)Oc1cccc2ccccc12)C(=O)OCc1ccccc1 (mixture of isomers)	200	3.7	190	11000	54	87	1900	8300
